Activity calls are given as the source filed them. No cut-off for these calls is given here.
How the values were obtained:
[1] = target: Heat shock protein HSP 90-beta (Homo sapiens) (UniProt P08238); test: Binding affinity to human FLAG-tagged HSP90beta C-terminal domain expressed in human 293T cells at 30 uM by Western blot analysis; format: cell-based
Summary of the method: (§1)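 Flag-tagged full-length HSP90β and its NTD, MD and CTD constructs expressed by transfection in 293T cells; lysates incubated with 30 μM biotin-ViB, captured on streptavidin-agarose beads, bound protein detected by Western blot.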

[2] = target: Heat shock protein HSP 90-beta (Homo sapiens) (UniProt P08238); test: Binding affinity to human FLAG-tagged HSP90beta middle domain expressed in human 293T cells at 30 uM by Western blot analysis; format: cell-based; summary of the method: as §1
[3] = target: Heat shock protein HSP 90-beta (Homo sapiens) (UniProt P08238); test: Binding affinity to human FLAG-tagged HSP90beta N-terminal domain expressed in human 293T cells at 30 uM by Western blot analysis; format: cell-based; summary of the method: as §1
[4] = target: Heat shock protein HSP 90-beta (Homo sapiens) (UniProt P08238); test: Binding affinity to human recombinant His-tagged HSP90beta-CTD expressed in Escherichia coli BL21(DE3) at 80 uM after 2 hrs in presence of 18-fluro vibsanin B by Western blot analysis
[5] = target: Heat shock protein HSP 90-beta (Homo sapiens) (UniProt P08238); test: Binding affinity to human recombinant His-tagged HSP90beta-CTD expressed in Escherichia coli BL21(DE3) at 80 uM after 2 hrs in presence of vibsanin B by Western blot analysis
[6] = target: Heat shock protein HSP 90-beta (Homo sapiens) (UniProt P08238); test: Binding affinity to human recombinant His-tagged HSP90beta-CTD expressed in Escherichia coli BL21(DE3) at 80 uM after 2 hrs by Western blot analysis
[7] = target: Heat shock protein HSP 90-beta (Homo sapiens) (UniProt P08238); test: Binding affinity to human recombinant His-tagged HSP90beta-CTD expressed in Escherichia coli BL21(DE3) at 80 uM after 2 hrs in presence of ViB-4-OH by Western blot analysis
[8] = system: MCF7; test: Antiproliferative activity against human MCF7 cells assessed as reduction in cell viability after 48 hrs by MTT assay; format: functional, cell-based; conditions: MCF7, 48 h
[9] = system: SK-BR-3; test: Antiproliferative activity against human SKBR3 cells assessed as reduction in cell viability after 48 hrs by MTT assay; format: functional, cell-based; conditions: SK-BR-3, 48 h
[10] = target: Heat shock protein HSP 90-alpha (Homo sapiens) (UniProt P07900); test: Inhibition of FITC-geldanamycin binding to human FLAG-tagged HSP90alpha N-terminal domain
[11] = target: Heat shock protein HSP 90-beta (Homo sapiens) (UniProt P08238); test: Inhibition of FITC-geldanamycin binding to human FLAG-tagged HSP90beta N-terminal domain
[12] = system: SMMC-7721; test: Antiproliferative activity against human SMMC7721 cells assessed as reduction in cell viability after 48 hrs by MTT assay; format: functional, cell-based; conditions: SMMC-7721, 48 h
[13] = system: A549; test: Antiproliferative activity against human A549 cells assessed as reduction in cell viability after 48 hrs by MTT assay; format: functional, cell-based; conditions: A549, 48 h
[14] = system: HL-60; test: Antiproliferative activity against human HL60 cells assessed as reduction in cell viability after 48 hrs by MTT assay; format: functional, cell-based; conditions: HL-60, 48 h
[15] = system: SW480; test: Antiproliferative activity against human SW480 cells assessed as reduction in cell viability after 48 hrs by MTT assay; format: functional, cell-based; conditions: SW480, 48 h
[16] = organism: Oryctolagus cuniculus; test: Inhibition of HSP90 in rabbit reticulocyte lysate assessed as decrease in HSP90-dependant refolding of firefly luciferase at 10 uM after 30 mins by luciferase gene based assay
Summary of the method: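 Firefly luciferase heat-denatured at 41 °C for 10 min, then added with rabbit reticulocyte lysate to compounds at 10 μM. Renaturation at room temperature for 3 h; luciferin substrate added and luminescence read. Refolding expressed relative to DMSO; novobiocin at 500 μM as reference. Three independent experiments.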

[17] = system: HepG2; test: Antiproliferative activity against human HepG2 cells assessed as reduction in cell viability after 48 hrs by MTT assay; format: functional, cell-based; conditions: HepG2, 48 h
[18] = system: AGS; test: Antiproliferative activity against human AGS cells assessed as reduction in cell viability after 48 hrs by MTT assay; format: functional, cell-based
[19] = system: HeLa; test: Antiproliferative activity against human HeLa cells assessed as reduction in cell viability after 48 hrs by MTT assay; format: functional, cell-based
[20] = system: BT-474; test: Antiproliferative activity against human BT474 cells assessed as reduction in cell viability after 48 hrs by MTT assay; format: functional, cell-based; conditions: BT-474, 48 h
[21] = organism: Danio rerio; test: Toxicity in 3 days post fertilized zebrafish embryo assessed as changes in embryonic phenotypes at 4 to 16 uM after 12 hrs; conditions: in vivo
[22] = Half life of compound in toluene at 110 degreeC by HPLC analysis; format: physicochemical
Summary of the method: (§2)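 Thermostability in toluene at 110 °C or 60 °C followed by HPLC; half-life estimated.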

[23] = Drug metabolism in deionized water assessed as compound decomposition at 100 degreeC after 10 mins by HPLC analysis relative to control; format: physicochemical; conditions: read-out: Drug metabolism
Summary of the method: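 Thermostability determined by HPLC after heating in deionized water at 100 °C for 10 min; decomposition recorded in percent.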

[24] = Stability of compound in boiling ethyl alcohol by HPLC analysis; format: physicochemical
[25] = Half life of compound in toluene at 60 degreeC by HPLC analysis; format: physicochemical; summary of the method: as §2
[26] = Drug degradation in pH 7.4 PBS at 37 degreeC after 12 hrs by HPLC analysis relative to control
Summary of the method: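 Solution stability determined by HPLC after incubation in PBS pH 7.4 at 37 °C for 12 h.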

[27] = target: Luciferin 4-monooxygenase (Photinus pyralis) (UniProt P08659); test: Inhibition of firefly luciferase activity using luciferin substrate at 10 uM after 30 mins by luminescence assay
Sequence of Luciferin 4-monooxygenase (Photinus pyralis) (P08659 whole entry): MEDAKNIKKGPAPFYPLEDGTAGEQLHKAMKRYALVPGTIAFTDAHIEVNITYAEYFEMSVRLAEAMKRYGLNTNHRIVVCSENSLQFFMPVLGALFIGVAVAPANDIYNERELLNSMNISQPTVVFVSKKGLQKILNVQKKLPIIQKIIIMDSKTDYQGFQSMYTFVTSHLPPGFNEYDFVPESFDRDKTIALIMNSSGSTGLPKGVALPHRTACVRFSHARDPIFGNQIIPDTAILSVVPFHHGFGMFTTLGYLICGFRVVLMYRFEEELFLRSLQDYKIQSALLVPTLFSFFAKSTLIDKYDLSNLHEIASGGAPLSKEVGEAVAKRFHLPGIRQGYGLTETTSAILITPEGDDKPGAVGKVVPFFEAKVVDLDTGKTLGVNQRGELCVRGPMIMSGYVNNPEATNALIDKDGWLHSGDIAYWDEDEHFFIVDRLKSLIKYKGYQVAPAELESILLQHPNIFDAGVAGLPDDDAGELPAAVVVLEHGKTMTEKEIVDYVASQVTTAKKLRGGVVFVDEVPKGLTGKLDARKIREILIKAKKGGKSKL

[28] = system: MDA-MB-468; test: Antiproliferative activity against human MDA-MB-468 cells assessed as reduction in cell viability after 48 hrs by MTT assay; format: functional, cell-based; conditions: MDA-MB-468, 48 h
[29] = system: Huh-7; test: Antiproliferative activity against human HuH7 cells assessed as reduction in cell viability after 48 hrs by MTT assay; format: functional, cell-based; conditions: Huh-7, 48 h
[30] = system: BEAS-2B; test: Cytotoxicity against human BEAS2B cells assessed as reduction in cell viability after 48 hrs by MTT assay; format: cell-based

Sequence of Heat shock protein HSP 90-beta (Homo sapiens) (P08238 whole entry, the tested form may be a part): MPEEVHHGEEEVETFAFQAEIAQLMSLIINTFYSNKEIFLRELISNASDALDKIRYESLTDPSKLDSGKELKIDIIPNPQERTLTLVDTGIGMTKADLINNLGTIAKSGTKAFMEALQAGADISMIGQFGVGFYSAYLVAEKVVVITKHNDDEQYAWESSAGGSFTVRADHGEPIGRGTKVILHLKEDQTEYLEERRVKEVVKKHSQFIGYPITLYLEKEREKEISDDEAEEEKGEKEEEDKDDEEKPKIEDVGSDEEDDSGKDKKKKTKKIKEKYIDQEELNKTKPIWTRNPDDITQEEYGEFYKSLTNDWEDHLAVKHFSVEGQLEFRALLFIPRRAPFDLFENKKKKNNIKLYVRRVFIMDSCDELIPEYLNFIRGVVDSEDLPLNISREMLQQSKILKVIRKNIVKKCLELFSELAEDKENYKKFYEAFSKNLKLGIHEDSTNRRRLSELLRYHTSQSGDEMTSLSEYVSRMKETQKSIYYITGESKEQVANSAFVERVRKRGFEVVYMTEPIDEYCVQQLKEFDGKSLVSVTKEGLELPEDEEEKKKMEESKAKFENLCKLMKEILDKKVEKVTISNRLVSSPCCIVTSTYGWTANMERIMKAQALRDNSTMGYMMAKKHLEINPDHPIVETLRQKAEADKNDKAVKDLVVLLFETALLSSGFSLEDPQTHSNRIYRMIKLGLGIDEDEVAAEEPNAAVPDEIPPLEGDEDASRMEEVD

SMILES	IC50 [8] [nM]	IC50 [9] [nM]	IC50 [12] [nM]	IC50 [13] [nM]	IC50 [14] [nM]	IC50 [15] [nM]	inhibition [16]	IC50 [17] [nM]	IC50 [18] [nM]	IC50 [19] [nM]	IC50 [20] [nM]	Activity [21]	inhibition [27]	other results
CC(C)=CCC[C@]1(C)/C=C/[C@@H](OC(=O)C=C(C)C)[C@](C)(O)/C=C/C(=O)/C(COC(=O)CNCc2cn(CCOCCOCCOC(=O)CCCC[C@@H]3SC[C@@H]4NC(=O)N[C@@H]43)nn2)=C\C1	–	–	–	–	–	–	–	–	–	–	–	–	–	Activity [1]: Active; Activity [2]: Active; Activity [3]: inactive; Activity [4]: inactive; Activity [5]: inactive; Activity [6]: Active; Activity [7]: Active
CC(C)=CCC[C@]1(C)/C=C/[C@@H](OC(=O)C=C(C)C)[C@](C)(O)/C=C/C(=O)/C(CO)=C\C1 [VIBSANIN B]	2850	9190	3250	3460	2640	2650	Active	19100	9680	2480	4550	Toxic	inactive	inhibition [10]: inactive; inhibition [11]: inactive; half-life [22]: 5 min; degraded at 10 min [23]: 2.8%; Stability [24]: Stable; half-life [25]: 9 min; Drug degradation [26]: 4.92%
CC(C)=CCC[C@]1(C)/C=C/[C@@H](OC(=O)C=C(C)C)[C@](C)(O)/C=C/C(=O)/C(CF)=C\C1	240	330	140 to 620	140 to 620	140 to 620	140 to 620	Active	860	740	880	940	Toxic	inactive	IC50 [28]: 310 nM; IC50 [29]: 540 nM; IC50 [30]: 770 nM

Reference: ChEMBL document CHEMBL4024747, “Design, Synthesis, and Biological Activities of Vibsanin B Derivatives: A New Class of HSP90 C-Terminal Inhibitors” (J Med Chem, 2017)
